From PubChem
A3G deaminase: inhibitors of human APOBEC3G DNA deaminase; Q9HC16; recombinant A3G, ssDNA deamination FAM/TAMRA fluorescence; inhibition, % at 20 µM; 330,000 compounds, 0.28% hits;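 active means inhibition of at least 40% at 20 µM, with no more than 30% in the related APOBEC3A deaminase screen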;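 further: plate controls were DMSO wells with A3G for no effect and wells lacking A3G enzyme for full effect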
Target sequence (Q9HC16 whole entry, looked up): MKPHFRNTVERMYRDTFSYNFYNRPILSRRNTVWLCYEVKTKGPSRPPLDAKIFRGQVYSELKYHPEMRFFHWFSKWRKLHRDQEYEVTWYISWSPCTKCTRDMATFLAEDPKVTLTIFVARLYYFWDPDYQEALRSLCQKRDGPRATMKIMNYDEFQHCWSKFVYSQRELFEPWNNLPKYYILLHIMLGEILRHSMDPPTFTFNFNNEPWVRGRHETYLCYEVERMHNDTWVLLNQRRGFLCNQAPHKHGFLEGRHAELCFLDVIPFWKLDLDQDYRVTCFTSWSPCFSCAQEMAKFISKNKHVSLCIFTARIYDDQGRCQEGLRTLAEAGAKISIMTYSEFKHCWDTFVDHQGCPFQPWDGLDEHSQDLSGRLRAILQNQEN
C2C12 statin: protects C2C12 myotubes from simvastatin toxicity. 330,000 compounds, 0.78% hits. ATP luminescence, 48 h; scaled: DMSO 0, geranylgeraniol control 100. rescue of ATP level, % at 7.49 µM;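 active means mean ATP rescue above about 67%, or every replicate alone reaching that limit, limit read from the data, passing the limit was not always enough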;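 further: myotubes were challenged with 10 µM simvastatin during compound exposure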
ARFGAP1 inh: inhibits rat ARF GTPase activating protein 1; Q62848; 360,000 compounds, 0.26% hits; inhibition, % at 16.5 µM; Arfgap1-stimulated ARF1 GTP hydrolysis, GDP FP detection;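 active means inhibition above a per-plate limit, mean inhibition of low control wells plus 3 SD, cut at about 25% in these data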;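 further: 0% = DMSO wells with enzyme and 100% = wells lacking Arfgap1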
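Repeats: one replicate per compound; assay system: rat Arfgap1 catalytic domain, aa 1-136; times: enzyme reaction 120 min at 25 °C after 20 min preincubation; detection: FP of antibody-bound GDP Alexa 633 tracer, ex 620/em 688 nm; benchmarks: high control wells lacking Arfgap1, low control full reaction with DMSO; reagent: human ARF1(Δ1-17)-GTP substrate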
Mot1-301 SUMO: SUMOylation pathway inhibition by Mot1-301 growth rescue; S. cerevisiae Mot1-301 growth rescue, ATP luminescence, 38.5C; percent above DMSO median, 100 means doubled; growth rescue, % at 18.8 µM; 320,000 compounds, 1% hits; AID 2716;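 active means every valid replicate shows activation above 250% relative to neutral control wells; inactive means the rest, any valid replicate at or below 250%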;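 further: OY570 slx delta 5 strain wells were the positive control but not used for scaling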
A3A deaminase: human APOBEC3A DNA deaminase inhibition; P31941; recombinant A3A, FAM/TAMRA ssDNA deamination fluorescence; inhibition, % at 20 µM; 330,000 compounds, 0.41% hits;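 active means at least 40% inhibition at 20 µM here, with at most 30% in a related deaminase screen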;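 further: plate controls were A3A with DMSO for no effect and wells lacking A3A enzyme for full effect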
Target sequence (P31941 whole entry, looked up): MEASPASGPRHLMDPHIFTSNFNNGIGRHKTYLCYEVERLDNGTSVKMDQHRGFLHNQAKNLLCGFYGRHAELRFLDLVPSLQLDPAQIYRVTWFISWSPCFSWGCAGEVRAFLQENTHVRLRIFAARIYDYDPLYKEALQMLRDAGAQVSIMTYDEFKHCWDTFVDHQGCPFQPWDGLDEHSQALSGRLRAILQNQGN
ASAP1 inh: blocks human ASAP1-stimulated Arf1 GTP hydrolysis; GDP FP detection; inhibition, % at 16.5 µM; 360,000 compounds, 0.19% hits; AID 624377; in the data active means inhibition above about 25%;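 further: 0% = vehicle with enzyme and substrate and 100% = no enzyme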
An asterisk follows results filed as active; nt = no result given. Hits are enriched below; roughly 2.1% of the tested compounds scored in any of these assays.

SMILES	A3G deaminase	C2C12 statin	ARFGAP1 inh	Mot1-301 SUMO	A3A deaminase	ASAP1 inh
COCCNC(=O)C[C@H]1CC[C@H]2[C@@H](COC[C@H](O)CN2C(=O)Nc2ccccc2OC)O1	nt	-18	nt	nt	nt	nt
c1cc2cc(-c3c(-c4ccc5c(c4)OCO5)noc3-c3ccsc3)ccc2[nH]1	-16	126*	29*	2	-5	14
C[C@@H]1CN([C@@H](C)CO)C(=O)Cc2cc(NS(=O)(=O)c3ccc(F)cc3)ccc2O[C@@H]1CN(C)Cc1ccc(C(F)(F)F)cc1	nt	25	nt	nt	nt	nt
CCOC(=O)CN(C)C(=O)CCc1nnc(-c2ccsc2)o1	-10	-7	1	611*	-2	4
Cc1cc(NC(=O)c2cc(-c3ccc(OC(C)C)cc3)nc3ccccc23)no1	-2	nt	3	312*	-3	3
O=C(N/N=C/C(Br)=C\c1ccccc1)c1cccs1	-3	nt	-5	299*	-1	1
CCC(=O)N1C[C@@H]2[C@H](c3ccccc31)[C@H](CO)N2C(=O)CC	nt	-23	nt	nt	nt	nt
CCNc1nc(NCc2ccccc2)nc(SCC(N)=O)n1	-5	13	-1	-12	2	-7
CCC1(c2ccccc2)ON(c2c(Br)cccc2Br)C1=O (stereo not given)	4	-17	15	718*	1	10
C[C@H](CO)N1C[C@H](C)[C@H](CN(C)S(=O)(=O)c2ccc(Cl)cc2)OCc2ccccc2-c2ccccc2C1=O	nt	-7	nt	nt	nt	nt
CCN1CCN(Cc2ccc(NC(=O)c3cc(NC(=O)c4nccnc4N)cc(OC)c3)cc2C(F)(F)F)CC1	0	-11	2	353*	-1	19
Cc1ccc(C2C(=O)N(C3CCC(C)CC3)CC(=O)N2C2CCCC2)cc1 (stereo not given)	1	124*	-9	80	2	5
O=C(NCC[C@H]1CC[C@@H](NC(=O)C2CCCCC2)[C@@H](CO)O1)c1cc(Cl)cc(Cl)c1	nt	3	nt	nt	nt	nt
COc1cc2oc3ccccc3c2cc1N(CC(=O)N1CCCCC1)S(=O)(=O)c1ccc(C)cc1	-1	106*	5	-2	2	-17
O=C(Nc1sc2c(c1C(=O)NCCO)CCCC2)c1ccco1	-10	61	-1	4	-4	-1
O=C(NC[C@@H]1[C@H](c2ccccc2)[C@@H](CO)N1C(=O)Cc1cccnc1)C1CCC1	nt	-5	nt	nt	nt	nt
CCCCNC(=O)c1ccc(CS(=O)(=O)c2cccc(C(F)(F)F)c2)o1	-6	144*	9	-3	-2	1
CC1=CC2=NC(=O)/C(=C\c3cc(C)n(-c4cccc(Cl)c4)c3C)C(=N)N2O1	3	nt	1	11	3	14
COc1cccc(C(=O)Nc2ccncc2)c1OC	-6	-7	2	-4	-4	-22
O=C(NCc1cccnc1)C1CC(=O)N(CCc2ccccc2)C1 (stereo not given)	-7	133*	17	-4	0	-14
Cc1noc(C)c1NC(=O)N(C)C[C@@H]1Oc2ccc(NS(=O)(=O)c3cn(C)cn3)cc2CC(=O)N([C@@H](C)CO)C[C@@H]1C	nt	-11	nt	nt	nt	nt
O=C(O)C/C(=C\c1ccc2c(c1)OCO2)c1nc2ccccc2s1	-9	5	-8	-9	-3	-7
O=C(Nc1cc2c(cc1Br)OCCCO2)c1cccnc1	-2	3	0	2	-2	-7
O=C(Nc1ccc(F)cc1)N[C@@H]1CC[C@@H](CC(=O)N2CCCCC2)O[C@H]1CO	nt	5	nt	nt	nt	nt
CCCC(=O)Nc1ccc2c(c1)C(=O)N(C)C[C@@H](OC)[C@H](C)CN(CCc1ccccc1)[C@@H](C)CO2	nt	13	nt	nt	nt	nt
SMILES	A3G deaminase	C2C12 statin	ARFGAP1 inh	Mot1-301 SUMO	A3A deaminase	ASAP1 inh
CCCNC(=O)Nc1ccc2c(c1)C(=O)N(C)C[C@H](OC)[C@H](C)CN(Cc1cncnc1)[C@@H](C)CO2	nt	-2	nt	nt	nt	nt
O=C(Nc1ccc(S(=O)(=O)N2CCC(C(=O)NC3CCCCC3)CC2)cc1)c1ccco1	-5	179*	6	-4	-2	-4
CC(C)NC(=O)Nc1cccc2c1O[C@@H](CN(C)Cc1ccc(-c3ccccc3)cc1)[C@@H](C)CN([C@@H](C)CO)C2=O	nt	-1	nt	nt	nt	nt
COc1cc(OC)c(NC(=O)CCNS(=O)(=O)c2cc(Br)cnc2N)cc1Cl	-5	94*	-1	-1	-3	-3
O=C(NC[C@H]1[C@@H](c2ccccc2)[C@@H](CO)N1CC1CCCC1)c1cccnc1	nt	15	nt	nt	nt	nt
CC1=C/C(=C(\c2cc(C)c(O)c(Br)c2)c2ccccc2S(=O)(=O)O)C=C(Br)C1=O	1	-11	30*	-43	-2	18
O=C(/C=C/c1ccco1)NC1CCCC1	-1	nt	-1	693*	5	-14
C[C@H](CO)N1C[C@H](C)[C@@H](CN(C)Cc2ccc(Cl)c(Cl)c2)Oc2ccc(NS(=O)(=O)c3cn(C)cn3)cc2CC1=O	nt	166*	nt	nt	nt	nt
Cc1ccc(S(=O)(=O)Nc2ccc3c(c2)CC(=O)N([C@H](C)CO)C[C@@H](C)[C@@H](CN(C)Cc2ccc(C(F)(F)F)cc2)O3)cc1	nt	67*	nt	nt	nt	nt
Cc1cc(C)c(C(CC(=O)c2cccs2)C(C#N)C#N)c(C)c1 (stereo not given)	-3	nt	-2	477*	-1	5
O=C1N/C(=C\c2nc3ccccc3s2)c2ccccc21	-5	nt	nt	354*	-5	nt
COc1ccccc1-n1cccc1C=O	-9	nt	-6	659*	0	5
c1ccc(-c2sc3ccccc3c2-c2ccc(OCCN3CCCC3)cc2)cc1	11	-3	5	298*	0	-14
S=C(c1ccc(-c2ccc(Cl)c(Cl)c2)o1)N1CCOCC1	2	16	nt	-12	-2	nt
COc1nc(Cc2ccc(Cl)cc2)nc2ccccc12	-2	nt	3	0	0	-5
Cc1cccc(Nc2nc(-c3c(C)nc4ccccn34)cs2)c1	2	-160	9	8	-1	7
O=C(Cn1cncn1)c1ccccc1Br	-2	0	2	357*	2	-14
S=c1[nH]nc(-c2cccc(Cl)c2)n1Cc1ccccc1	2	nt	6	-5	-7	-5
